Assay results reported in ChEMBL document CHEMBL2434878, “Synthesis and antimycobacterial activity of analogues of the bioactive natural products sampangine and cleistopholine” (Eur J Med Chem, 2013).

Columns and labels:
[1] = system: Mycobacterium tuberculosis; assay: Antimicrobial activity against multidrug-resistant Mycobacterium tuberculosis LAM-1 at 5 uM by Bactec 460 TB method relative to control; format: functional; conditions: read-out: GI
Summary of the method: (§1)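 MDR clinical isolate LAM-1 was precultured in a BACTEC vial to growth index 300, then inoculated into a fresh vial with compound (dilutions made at 40-fold final in 7H9-10% OADC). 14CO2 release from 14C-palmitic acid was read daily.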

[2] = system: Mycobacterium tuberculosis; assay: Antimicrobial activity against multidrug-resistant Mycobacterium tuberculosis LAM-1 at 1 uM by Bactec 460 TB method relative to control; format: functional; conditions: read-out: GI; summary of the method: as §1

Compound	inhibition of growth at 5 µM [1] [%]	inhibition of growth at 1 µM [2] [%]
COc1ccc(-c2cc3c4c(nccc4n2)-c2ccccc2C3=O)cc1	99	90
COc1ccc(-c2cc(O)c3c(c2)C(=O)c2ccccc2C3=O)cc1	99	90
COc1ccc(-c2cc3c(c(/C=C/N(C)C)n2)C(=O)c2ccccc2C3=O)cc1	99	90
